Laboratory results taken from ChEMBL document CHEMBL1135127, “SAR and species/stereo-selective metabolism of the sorbitol dehydrogenase inhibitor, CP-470,711” (Bioorg Med Chem Lett, 2002).

Experiments:
[1] = system: Rattus norvegicus; assay: In vivo prevention of sciatic nerve fructose accumulation in streptozotocin diabetic rat by acute assay (tid x 4); type: functional
Method in brief: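 Streptozotocin-diabetic rats dosed three times daily, starting 4 h after STZ, to prevent sciatic nerve fructose accumulation. Activity is reported as ED90 in mg/kg/d.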

[2] = system: Rattus norvegicus; assay: In vivo reversal of sciatic nerve fructose accumulation in streptozotocin rat by chronic assay at 1 mg/kg (qd x 5); type: functional
Method in brief: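 Reversal design in STZ rats: once-daily dosing began 5 days after STZ. Sciatic nerve fructose was measured and activity expressed as % normalization at 1 mg/kg.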

[3] = target: T1, Sorbitol dehydrogenase (Homo sapiens, UniProt Q00796); assay: In vitro inhibition against human recombinant Sorbitol dehydrogenase
T1 sequence (Q00796 whole entry): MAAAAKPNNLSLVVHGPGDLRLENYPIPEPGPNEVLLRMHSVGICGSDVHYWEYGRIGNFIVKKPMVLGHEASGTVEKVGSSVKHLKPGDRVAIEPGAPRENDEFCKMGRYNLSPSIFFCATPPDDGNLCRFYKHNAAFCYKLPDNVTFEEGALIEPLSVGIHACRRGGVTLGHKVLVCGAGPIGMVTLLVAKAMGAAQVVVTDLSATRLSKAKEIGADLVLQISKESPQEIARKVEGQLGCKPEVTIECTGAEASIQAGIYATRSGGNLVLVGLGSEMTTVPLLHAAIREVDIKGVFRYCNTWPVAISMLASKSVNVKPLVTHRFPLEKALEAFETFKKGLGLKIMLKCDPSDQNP

[4] = target: T2, Sorbitol dehydrogenase (Rattus norvegicus, UniProt P27867); assay: Inhibition of recombinant rat Sorbitol dehydrogenase
T2 sequence (P27867 whole entry): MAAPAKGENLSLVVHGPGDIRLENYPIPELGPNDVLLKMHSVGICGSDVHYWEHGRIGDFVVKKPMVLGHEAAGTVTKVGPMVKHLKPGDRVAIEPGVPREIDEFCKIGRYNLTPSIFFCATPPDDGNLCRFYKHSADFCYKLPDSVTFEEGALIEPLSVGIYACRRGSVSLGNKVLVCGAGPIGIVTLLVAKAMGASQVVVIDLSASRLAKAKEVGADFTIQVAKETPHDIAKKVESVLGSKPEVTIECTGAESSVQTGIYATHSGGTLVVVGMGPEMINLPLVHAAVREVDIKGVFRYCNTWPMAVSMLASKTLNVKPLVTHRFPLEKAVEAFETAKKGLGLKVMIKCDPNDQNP

[5] = target: T1, Sorbitol dehydrogenase; assay: In vitro inhibition against human recombinant sorbitol dehydrogenase
[6] = target: T2, Sorbitol dehydrogenase; assay: Inhibition of recombinant rat sorbitol dehydrogenase

| IC50 [3] [nM] | IC50 [4] [nM] | IC50 [5] [nM] | IC50 [6] [nM] | SMILES | ED90 [1] [mg/kg/day] | Reversal [2] [%] |
| --- | --- | --- | --- | --- | --- | --- |
| 831 | 640 | – | – | C[C@H](O)c1nccc(N2C[C@@H](C)N(c3ccnc([C@H](C)O)n3)[C@@H](C)C2)n1 | 0.7 | 84 |
| 28 | 8 | – | – | CC(O)c1nccc(N2C[C@@H](C)N(c3ccnc(C(C)O)n3)[C@@H](C)C2)n1 (some centres not stated) | 0.6 | 92 |
| – | – | 33 | 29 | C[C@H](O)c1nccc(N2C[C@@H](C)N(c3ccnc([C@@H](C)O)n3)[C@@H](C)C2)n1 | 0.4 | 81 |

The remaining lines, values behind:

| SMILES | IC50 [3] [nM] | IC50 [4] [nM] | IC50 [5] [nM] | IC50 [6] [nM] | ED90 [1] [mg/kg/day] | Reversal [2] [%] |
| --- | --- | --- | --- | --- | --- | --- |
| C[C@H](O)c1nccc(N2[C@H](C)CN(c3ccnc([C@@H](C)O)n3)C[C@@H]2C)n1 | 19 | 27 | – | – | 0.8 | 81 |
| CC(=O)c1nccc(N2C[C@@H](C)N(c3ccnc(C(C)=O)n3)[C@@H](C)C2)n1 | – | – | 212 | 227 | 0.9 | 92 |
| CC(=O)c1nccc(N2[C@H](C)CN(c3ccnc([C@@H](C)O)n3)C[C@@H]2C)n1 | – | – | 6 | 5 | 0.5 | 77 |
| CC(=O)c1nccc(N2C[C@@H](C)N(c3ccnc([C@@H](C)O)n3)[C@@H](C)C2)n1 | – | – | 19 | 18 | 0.2 | 94 |
| C[C@@H]1CN(c2ccnc([C@@H](C)O)n2)C[C@H](C)N1c1ccnc([C@@H](C)O)n1 | – | – | 10 | 17 | 0.2 | 90 |
